Laboratory results as given in ChEMBL document CHEMBL1138316, “Design, synthesis, and melatoninergic activity of new azido- and isothiocyanato-substituted indoles” (J Med Chem, 2007).
Activity calls are given as the source filed them. The calls are words filed in the database; no cut-off is given here.

What was measured:
Assay type in all cases: functional
[1] = species on record: Xenopus laevis; test: Agonist activity at melatonin receptor in Xenopus laevis melanophores assessed as effect on pigment granule distribution at 100 uM relative to melatonin
Summary of the method: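 In Xenopus laevis melanophores, maximal agonist action at 100 µM was expressed as a percentage of the response to 1 nM melatonin. Data come from triplicate experiments.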

[2] = Antagonist activity at melatonin receptor in Xenopus laevis melanophores assessed as reduction of melatonin-induced pigment aggregation
Summary of the method: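 Antagonism of the melatonin response in Xenopus laevis melanophores was reported as pIC50. Values are the mean ± SEM of triplicate experiments.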

[3] = species on record: Xenopus laevis; test: Agonist activity at melatonin receptor in Xenopus laevis melanophores assessed as effect on pigment granule distribution at 100 uM
Summary of the method: (§1)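 Agonist response in Xenopus laevis melanophores was tested up to a highest concentration of 100 µM and reported as pEC50. Values are the mean ± SEM of triplicate experiments.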

[4] = Agonist activity at melatonin receptor in Xenopus laevis melanophores assessed as effect on pigment granule distribution; summary of the method: as §1

SMILES	Activity [1]	Log IC50 [2]	Activity [3]	Log EC50 [4]
S=C=NCCCc1c[nH]c2ccccc12	31%	-3.92		
COc1ccc2c(ccn2CCCN=[N+]=[N-])c1		-4.81	inactive	
COc1ccc2[nH]cc(CCN=[N+]=[N-])c2c1		-5.09	inactive	
COc1ccc2[nH]c(CCCN=[N+]=[N-])cc2c1		-4.15	inactive	
S=C=NCCCc1cc2ccccc2[nH]1	38%	-4.35		
COc1ccc2[nH]cc(CCCN=[N+]=[N-])c2c1		-5.03	inactive	
COc1ccc2[nH]cc(CCN=C=S)c2c1		-5.47	inactive	
S=C=NCCCn1ccc2ccccc21	28%	-4.04		
COc1ccc2c(ccn2CCCN=C=S)c1		-4.91	inactive	
COc1ccc2[nH]cc(CCCN=C=S)c2c1		-4.49	inactive	
[N-]=[N+]=NCCCn1ccc2ccccc21		-4.82	inactive	
[N-]=[N+]=NCCCc1c[nH]c2ccccc12		-4.79	inactive	
CC(=O)NCCc1c(Cc2ccccc2)[nH]c2ccccc12 [LUZINDOLE]		-5.61	inactive	
COc1ccc2[nH]cc(CCNC(C)=O)c2c1 [MELATONIN]				-10.07
[N-]=[N+]=NCCCc1cc2ccccc2[nH]1		-4.72	inactive	
COc1ccc2[nH]c(CCCN=C=S)cc2c1	41%	-4.47		
